The full list was thinned out, with hits kept by preference.
Insulin prom act: TRM-6 insulin promoter activation; activation, % at 2 µM; TRM-6 cells (human fetal islet line), insulin promoter eGFP reporter, imaging; plate-scaled: unstimulated 0, stimulated control 100; hit rate 0.81% among 130,000;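 active means activation at 2 µM above a set limit, confirmed on inspection of the cell images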;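 further: share of cells whose green reporter signal exceeds an intensity cutoff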
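Assay system: TRM-6 insulin promoter–eGFP reporter cells / Input: 1,000 cells per well / Medium: Low-glucose (5.5 mM) medium with tamoxifen / Also added: tamoxifen inducer, 0.75 µM, in seeding medium / Timing: overnight tamoxifen, then two-day compound incubation at 37 °C / Signal: automated fluorescence imaging of paraformaldehyde-fixed, Hoechst-counterstained cells, green channel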
Each line names hits and unclear results; the compound was inactive in the other large screens; [ ] = dose if it differs, or a comment.

CC1CCN(Cc2c(C#N)c3ccccc3n2C)CC1	none
N#Cc1c(N)nc2c(c1-c1ccncc1)CCCC2	none
CC12CCC(C(=O)N3CCN(Cc4ccccc4)CC3)(OC1=O)C2(C)C (configuration not stated)	none
Cc1cccc(N2CCN(C(=O)Cc3ccc(Br)cc3)CC2)c1C	none
CC(=O)Nc1ccc(C(=O)Nc2ccc(S(=O)(=O)NCC3CCCO3)cc2)cc1 (configuration not stated)	none
Cc1ccc(Nc2nc(Oc3ccc(=O)[nH]n3)nc(N(C)C)n2)cc1	none
COc1nc(N)c(S(=O)(=O)c2ccc(C)cc2)cc1C#N	Insulin prom act 197
Cc1ccc(C(=O)C(C)OC(=O)c2ccccc2[N+](=O)[O-])cc1 (configuration not stated)	none
COc1cccc(OC)c1C(=O)OCC(=O)NCC(C)C	none
COc1ccc(NC(=S)NCCSc2ccc(Cl)cc2)c(OC)c1	none
CSc1nc2c(c(-c3ccccc3)c1C#N)CCC2	Insulin prom act 411
Cc1cc2c(cc1C)NC(CC(=O)NCc1ccccc1)C(=O)N2 (configuration not stated)	none
NC(=O)C1(N2CCCCC2)CCN(C(=O)CSc2nc3ccccc3o2)CC1	none
COc1ccccc1CNC(=O)c1nn(-c2ccc(C)cc2)c(=O)c2c1c1ccccc1n2C	none
CC(C(=O)NC1=NCCS1)N1C(=O)C2CC=CCC2C1=O (configuration not stated)	Insulin prom act 121
CC(SCc1cn2cc(Cl)ccc2n1)C(=O)O (configuration not stated)	none
O=C(O)c1ccccc1C(=O)N1CCN(C(=O)c2ccccc2Cl)CC1	none
CCCCC(C(=O)O)C(C)CC(=O)NNC(=O)c1ccco1 (configuration not stated)	none
COC(CNC(=O)c1c[nH]c2ccc(S(=O)(=O)N3CCC4(CC3)OCCO4)cc2c1=O)OC	Insulin prom act 400
CCN(CCCNC(=O)C1CCC(=O)N1Cc1ccccc1Cl)c1cccc(C)c1 (configuration not stated)	Insulin prom act 92
COc1ccc(-c2nnc(SCC(=O)Nc3ccccc3OC)o2)cc1	none
Cc1cccc(C)c1NS(=O)(=O)c1c(C)[nH]c(=O)[nH]c1=O	none
COc1ccc(N(CC(=O)NCCSCc2c(F)cccc2Cl)S(C)(=O)=O)cc1OC	none
Cc1cc(NC(=O)c2cnn3c(C(F)(F)F)cc(-c4ccccc4)nc23)no1	Insulin prom act 429.4
COc1ccc(/C=C/C(=O)NCCSCc2ccco2)cc1	none
O=S(=O)(c1cccc2nsnc12)N1CCc2ccccc21	none
CC(=O)c1cn(CC(=O)Nc2ccc(C)cc2)c2ccccc12	none
CC(C)C[C@@H]1NC(=O)[C@H](CO)NC(=O)c2cc([N+](=O)[O-])cc(I)c2OCC[C@@H](C(N)=O)NC1=O	none
O=C(/C=C/c1ccc([N+](=O)[O-])cc1)N(c1ccccn1)C1CCCCC1	none
CCOc1ccc(NC(=O)CCNS(=O)(=O)c2ccc3c(c2)c(=O)n(C)c(=O)n3C)cc1	none
O=C(Nc1c2c(nc3ccccc13)CCCC2)c1ccccc1F	none
CCc1cccc(NC(=O)C2CCCN(S(=O)(=O)c3c(C)[nH]c(=O)[nH]c3=O)C2)c1 (configuration not stated)	Insulin prom act 83
CN(C)C(CNC(=S)Nc1cccc(Cl)c1)c1cccnc1 (configuration not stated)	none
Cn1c(Cn2c(=O)sc3ccccc32)nnc1SCC(=O)Nc1ccccc1	none
COc1cccc(C(=O)Nc2cccc(C(=O)NCC(C)C)c2)c1	none
O=C(NCCc1ccccn1)C1CC(=O)N(Cc2ccccc2Cl)C1 (configuration not stated)	Insulin prom act 131.3
C=CCN1C(=O)C(CC(=O)Nc2ccccc2)N(Cc2ccccn2)C1=S (configuration not stated)	none
Cc1nnc(NC(=O)CSc2nnc(Cc3ccccc3)n2-c2ccccc2)s1	Insulin prom act 660.0
CC(C)(C)N(C(=O)Cn1nnc(-c2ccc(F)cc2)n1)C(C(=O)NC1CCCC1)c1ccncc1 (configuration not stated)	none
Cc1ccccc1CC1(CO)CCCN(C(=O)c2ccc3ncccc3c2)C1 (configuration not stated)	Insulin prom act 228
O=C(Nc1nnc(SCc2ccc(F)cc2)s1)C1CC(=O)N(Cc2ccccc2)C1 (configuration not stated)	none
C=CCn1c(SCc2ccc(C#N)cc2)nnc1-c1cccc(OC)c1	Insulin prom act 164
Cc1occc1C(=O)N1CCN(Cc2ccccc2)CC1	none
CCNc1nc(Oc2ccc(=O)[nH]n2)nc(SC)n1	none
COc1ccc(NC(=O)CSc2nnc(-c3ccoc3C)n2CC2CCCO2)cc1 (configuration not stated)	Insulin prom act 506
CC(=O)Nc1ccc(-n2cnnn2)cc1	Insulin prom act 512.5
FC(F)(F)c1nc(-c2cccs2)ncc1-c1nnnn1-c1ccc(Cl)cc1	none
CC(C)(C)c1ccc(/C=C/C(=O)N2CCCCC2)cc1	Insulin prom act 335
COc1ccc(NC(=O)CC2C(=O)N(c3ccc(OC)cc3)C(=O)N2CCc2cccs2)cc1 (configuration not stated)	none
CCn1c(Cc2cccc3ccccc23)nnc1SCC(=O)Nc1nccs1	none
COC(=O)CN1C(=O)S/C(=C/c2cc(C)n(C)c2C)C1=O	none
COc1ccccc1N1CCN(c2ccc(Cl)nn2)CC1	none
CN(CC(=O)NC1CCCCCCC1)S(=O)(=O)c1cnc[nH]1	none
COc1ccc(Nc2nc(-c3cccs3)cs2)cc1	none
COc1ccc(CCNC(=O)/C=C/C(=O)O)cc1	none
O=C(CSc1nc2ccccc2[nH]1)NCCc1ccc(Cl)cc1	none
Cc1nnc(NC(=O)c2cccc(NC(=O)C(C)C)c2)s1	none
Cc1ccc(NC(=O)Cc2ncc(C(F)(F)F)cc2Cl)cc1Cl	none
O=C(O)/C=C/C(=O)NCCc1ccccc1	Insulin prom act 321.4
CN(Cc1cnn(C)c1)C(=O)c1cc(COc2c(F)cccc2F)on1	none
Cc1cc(NC(=O)c2cnn3c(C(F)F)cc(C4CC4)nc23)no1	none
Cc1nn(-c2ccccc2)c(C)c1NC(=O)COc1ccc(F)cc1Cl	none
O=C(O)c1ccccc1-c1nc(-c2ccccc2)c(-c2ccccc2)[nH]1	Insulin prom act 290
COC(=O)C(CCSC)NC(=O)CNS(=O)(=O)c1ccc(Cl)cc1 (configuration not stated)	none
OC(CN1CCN(c2ccccn2)CC1)Cn1c2ccccc2c2ccccc21 (configuration not stated)	none
CCCN(CC(=O)Nc1ccc(F)c(F)c1F)CC(=O)Nc1c(Cl)cccc1Cl	none
CN1CCN(C(=O)c2ccc(-n3cccc3)cc2)CC1	none
Cc1cc(N/N=C(/CCC(=O)O)C(=O)O)nc2ccccc12	none
COc1ccc(/C=N/NC(=O)c2ccc(N(C)S(=O)(=O)c3ccccc3)cc2)cc1	none
Cc1cc(C)n(CC(=O)n2c3ccccc3c3ccccc32)n1	none
COc1ccc(N(C(=O)Cn2nnc3ccccc32)C(C(=O)NC(C)(C)C)c2ccc(OC)c(O)c2)cc1 (configuration not stated)	none
C=CCNC(=O)C1CCN(c2c([N+](=O)[O-])cc(C(F)(F)F)cc2[N+](=O)[O-])CC1	none
O=C(Oc1c(CN2CCOCC2)cc(Cl)c2cccnc12)c1ccccc1	none
CCN(CC)S(=O)(=O)c1cccc(NC(=O)c2ccc(C#N)cc2)c1	none
Cc1nnc(SCCN2CCOCC2)n1C	none
COCCOc1cc(-n2ccnc2SC)c(Cl)cc1Cl	none
CC(C)(C)c1ccc(S(=O)(=O)N2CCN(c3ncccn3)CC2)cc1	Insulin prom act 266.7

From PubChem BioAssay
